Experimental data: ChEMBL document CHEMBL4400535, “Experience-based discovery (EBD) of aryl hydrazines as new scaffolds for the development of LSD1/KDM1A inhibitors” (Eur J Med Chem, 2019)
Activity calls are given as the source filed them. The rule behind the calls is not given here.

Columns and labels:
[1] = biological target: T1, Lysine-specific histone demethylase 1A (Homo sapiens, UniProt O60341); assay: Inhibition of recombinant LSD1 (unknown origin) using H3K4me2 as substrate by fluorescence assay
[2] = biological target: T1, Lysine-specific histone demethylase 1A; assay: Binding affinity to LSD1 in human A549 cells assessed as thermal stability by measuring temperature at 10 uM after 1 hr by thermal shift assay; assay type: cell-based
Outline: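 CETSA: A549 cells (5 × 10⁵ per sample) were exposed 1 h to 10 µM compound or DMSO, washed in PBS, and resuspended in PBS with protease inhibitor. Samples were heated 3 min at the indicated temperatures (e.g. 46, 49, 52 °C), then freeze-thawed three times in liquid nitrogen. Soluble LSD1 was measured by western blot with a GAPDH control; three independent experiments.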

[3] = biological target: T1, Lysine-specific histone demethylase 1A; assay: Inhibition of LSD1 in human A549 cells assessed as accumulation of H3K4me1 after 96 hrs by Western blot analysis; assay type: cell-based
Outline: (§1)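 A549 cells were treated with 0, 1 and 6 µM for 96 h, then lysed in RIPA buffer (50 mM Tris-HCl pH 7.5) with protease inhibitors. Lysates went through SDS-PAGE, PVDF transfer and probing for the histone mark, with ECL detection. Bands were quantified against total H3. Run at least three times; mean ± SD.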

[4] = biological target: T1, Lysine-specific histone demethylase 1A; assay: Inhibition of LSD1 in human A549 cells assessed as accumulation of H3K4me2 after 96 hrs by Western blot analysis; assay type: cell-based; outline: as §1
[5] = biological target: T1, Lysine-specific histone demethylase 1A; assay: Inhibition of LSD1 in human A549 cells assessed as accumulation of H3K9me1 after 96 hrs by Western blot analysis; assay type: cell-based; outline: as §1
[6] = biological target: T1, Lysine-specific histone demethylase 1A; assay: Inhibition of LSD1 in human A549 cells assessed as accumulation of H3K9me2 after 96 hrs by Western blot analysis; assay type: cell-based; outline: as §1
[7] = biological target: T1, Lysine-specific histone demethylase 1A; assay: Inhibition of LSD1 in human A549 cells assessed as accumulation of H3K9me1 up to 6 uM after 96 hrs by Western blot analysis; assay type: cell-based
Outline: (§2)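 A549 cells exposed to 0, 1 or 6 µM for 96 h, lysed in RIPA buffer (pH 7.5) with protease inhibitors. Lysates (40 µg/lane) resolved by 10% or 12% SDS-PAGE and immunoblotted for H3K4me1/2 and H3K9me1/2. ECL read-out, quantified against total histone H3 loading control. At least three experiments, mean ± SD.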

[8] = biological target: T2, MAO-A (Homo sapiens, UniProt P21397); assay: Inhibition of MAO-A (unknown origin) at 10 uM relative to control
T2 sequence (P21397 whole entry): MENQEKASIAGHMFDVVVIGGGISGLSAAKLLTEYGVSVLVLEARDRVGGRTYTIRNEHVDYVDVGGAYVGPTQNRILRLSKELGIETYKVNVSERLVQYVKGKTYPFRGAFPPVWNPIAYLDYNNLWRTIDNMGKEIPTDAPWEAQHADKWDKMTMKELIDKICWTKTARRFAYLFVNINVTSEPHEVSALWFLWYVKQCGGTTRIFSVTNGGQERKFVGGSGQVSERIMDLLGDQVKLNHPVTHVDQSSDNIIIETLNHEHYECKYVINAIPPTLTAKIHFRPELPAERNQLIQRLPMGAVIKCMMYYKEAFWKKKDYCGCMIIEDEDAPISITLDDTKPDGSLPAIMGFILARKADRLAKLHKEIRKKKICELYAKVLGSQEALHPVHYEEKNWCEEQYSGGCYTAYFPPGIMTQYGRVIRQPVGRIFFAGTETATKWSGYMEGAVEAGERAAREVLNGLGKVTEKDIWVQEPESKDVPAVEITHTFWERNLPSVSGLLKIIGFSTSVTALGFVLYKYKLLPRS

[9] = biological target: T2, MAO-A; assay: Inhibition of MAO-A (unknown origin) at 1 uM relative to control
[10] = biological target: T3, MAO-B (Homo sapiens, UniProt P27338); assay: Inhibition of MAO-B (unknown origin) at 10 uM relative to control
T3 sequence (P27338 whole entry): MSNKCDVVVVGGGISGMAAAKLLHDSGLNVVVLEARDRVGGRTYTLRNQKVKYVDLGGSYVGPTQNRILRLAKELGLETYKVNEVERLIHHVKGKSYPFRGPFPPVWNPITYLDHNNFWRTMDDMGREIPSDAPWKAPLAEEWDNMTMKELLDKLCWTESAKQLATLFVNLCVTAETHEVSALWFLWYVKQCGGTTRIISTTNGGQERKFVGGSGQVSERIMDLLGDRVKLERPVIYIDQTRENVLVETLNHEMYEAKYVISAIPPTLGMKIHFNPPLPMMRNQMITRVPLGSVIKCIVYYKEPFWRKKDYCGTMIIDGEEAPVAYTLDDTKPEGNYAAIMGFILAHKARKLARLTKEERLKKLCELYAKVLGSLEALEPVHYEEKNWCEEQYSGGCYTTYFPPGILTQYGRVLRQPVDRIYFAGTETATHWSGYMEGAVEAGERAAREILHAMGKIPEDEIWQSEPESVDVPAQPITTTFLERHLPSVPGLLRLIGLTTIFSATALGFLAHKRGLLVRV

[11] = biological target: T3, MAO-B; assay: Inhibition of MAO-B (unknown origin) at 1 uM relative to control
[12] = biological target: T1, Lysine-specific histone demethylase 1A; assay: Reversible inhibition of recombinant LSD1 (unknown origin) assessed as recovery of enzyme activity at 40 uM measured 1 hr after 80-fold dilution
Outline: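 Dilution assay: 2.5 µg recombinant LSD1 was preincubated 1 h at 25 °C with 40 µM compound, 1.6 µM GSK2879552 or DMSO. Aliquots were then diluted 80-fold into HRP-coupled assay solution with substrate and compared with undiluted mixtures to assess recovery of LSD1 activity.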

[13] = biological target: T1, Lysine-specific histone demethylase 1A; assay: Competitive inhibition of recombinant LSD1 (unknown origin) up to 1.25 uM using H3K4me2 as substrate in presence of FAD by Lineweaver-Burk plot analysis
[14] = system: A549; assay: Antimigratory activity against human A549 cells after 48 hrs by wound healing assay; assay type: functional, cell-based
Outline: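 Scratch assay: cells seeded at 1 × 10⁴ per well and grown 24 h, then the monolayer was scratched with a pipette tip. Cells were then cultured 48 h in fresh medium with 1% FBS and graded compound concentrations. Wound closure was photographed under an inverted microscope. Run at least three times; mean ± SD.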

[15] = system: A549; assay: Up regulation of E-cadherin levels in human A549 cells up to 6 uM after 96 hrs by Western blot analysis; assay type: functional, cell-based
Outline: (§3)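 A549 cells treated with 0, 1 or 6 µM for 96 h, harvested with trypsin and lysed in RIPA buffer (pH 7.5) with protease inhibitors. 40 lg protein/lane on SDS-PAGE, transferred to PVDF, probed overnight with specific primary antibodies. ECL detection, quantified against GAPDH loading control. At least three experiments, mean ± SD.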

[16] = system: A549; assay: Up regulation of claudin-1 levels in human A549 cells up to 6 uM after 96 hrs by Western blot analysis; assay type: functional, cell-based; outline: as §3
[17] = system: A549; assay: Down regulation of N-cadherin levels in human A549 cells up to 6 uM after 96 hrs by Western blot analysis; assay type: functional, cell-based; outline: as §3
[18] = system: A549; assay: Down regulation of slug levels in human A549 cells up to 6 uM after 96 hrs by Western blot analysis; assay type: functional, cell-based; outline: as §3
[19] = system: A549; assay: Down regulation of snail levels in human A549 cells up to 6 uM after 96 hrs by Western blot analysis; assay type: functional, cell-based; outline: as §3
[20] = system: A549; assay: Effect on LSD1 expression in human A549 cells up to 6 uM after 96 hrs by Western blot analysis; assay type: functional, cell-based; outline: as §3
[21] = biological target: T1, Lysine-specific histone demethylase 1A; assay: Inhibition of H3K4me2 binding to LSD1 in human A549 cells up to 6 uM after 96 hrs by immunoprecipitation assay; assay type: cell-based
Outline: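 Co-IP: A549 cells were treated with 0 or 6 µM for 96 h, trypsinised, and lysed in IP lysis/wash buffer with protease inhibitors. LSD1 antibody was used as bait, and H3K4me2 bound to LSD1 was detected. Total cell lysate was blotted alongside with a GAPDH loading control.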

[22] = system: GES1; assay: Cytotoxicity against human GES-1 cells assessed as decrease in cell viability after 96 hrs by MTT assay; assay type: cell-based; conditions: GES1, 96 h
Outline: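 GES-1 cells were grown in RPMI-1640 with 10% FBS at 37 °C and 5% CO₂. They were seeded at 3 × 10³ per well, left overnight, then given graded concentrations for 4 days (0.1% DMSO vehicle). MTT was added for 4 h at 37 °C, formazan dissolved in DMSO, and A570 read. Viability = (At/As) × 100% against solvent control.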

[23] = biological target: T1, Lysine-specific histone demethylase 1A; conditions: 1.6 uM
[24] = biological target: T1, Lysine-specific histone demethylase 1A; assay: Inhibition of LSD1 in human A549 cells assessed as accumulation of H3K4me1 up to 6 uM after 96 hrs by Western blot analysis; assay type: cell-based; outline: as §2
[25] = biological target: T1, Lysine-specific histone demethylase 1A; assay: Inhibition of LSD1 in human A549 cells assessed as accumulation of H3K4me2 up to 6 uM after 96 hrs by Western blot analysis; assay type: cell-based; outline: as §2
[26] = biological target: T1, Lysine-specific histone demethylase 1A; assay: Inhibition of LSD1 in human A549 cells assessed as accumulation of H3K9me2 up to 6 uM after 96 hrs by Western blot analysis; assay type: cell-based; outline: as §2
[27] = system: A549; assay: Antimigratory activity against human A549 cells at 6 uM after 48 hrs by wound healing assay; assay type: functional, cell-based
Outline: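 Scratch wound assay in A549 monolayers: cells seeded at 1 × 10⁴ per well, incubated 24 h, then scratched with a pipette tip. Cultured 48 h in fresh medium with 1% FBS and varying compound concentrations, then photographed under an inverted microscope. At least three independent experiments, mean ± SD.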

Compound: CNCCN(C)c1cc(C)nc2nc(SCc3ccccc3)nn12
- IC50 [1]: > 50 µM

Compound: Cc1cc(NCCN)n2nc(SCc3ccccc3)nc2n1
- IC50 [1]: > 50 µM

Compound: Cc1cc(N2CCCC(NC(=O)OC(C)(C)C)C2)n2nc(SCc3ccccc3)nc2n1 (stereo not drawn)
- IC50 [1]: > 50 µM

Compound: Cc1cc(N)n2nc(SCc3ccccc3)nc2n1
- IC50 [1]: > 50 µM

Compound: Cc1cc(NN)n2ncnc2n1
- IC50 [1]: > 50 µM
- Activity [2]: inactive
- inhibition [3]: inactive
- inhibition [4]: inactive
- inhibition [5]: inactive
- inhibition [6]: inactive
- inhibition [7]: inactive

Compound: Cc1cc(NCCOCCOCCN)n2nc(SCc3ccccc3)nc2n1
- IC50 [1]: > 50 µM

Compound: Cc1cc(NN)n2nc(SCc3ccccc3)nc2n1
- IC50 [1]: 0.882 µM
- inhibition at 10 µM [8]: 36%
- inhibition at 1 µM [9]: 21%
- inhibition at 10 µM [10]: 43%
- inhibition at 1 µM [11]: 15%
- inhibition [12]: Active
- inhibition [13]: Active
- T [2]: 52 °C
- inhibition [3]: Dose-dependent effect
- inhibition [4]: Dose-dependent effect
- inhibition [5]: Dose-dependent effect
- inhibition [6]: Dose-dependent effect
- Activity [14]: Dose-dependent effect
- Activity [15]: Active
- Activity [16]: Active
- Activity [17]: Active
- Activity [18]: Active
- Activity [19]: Active
- Activity [20]: inactive
- inhibition [21]: Active
- IC50 [22]: > 50 µM

Compound: C/C(=N\NC(=O)c1cccc(S(=O)(=O)N2CCOCC2)c1)c1cc(Cl)ccc1O
- IC50 [1]: 0.0243 µM

Compound: Cc1cc(N(C)CCN(C)C)n2nc(SCc3ccccc3)nc2n1
- IC50 [1]: > 50 µM

Compound: NNc1cc(-c2ccccc2)nc2nc(SCc3ccccc3)nn12
- IC50 [1]: > 50 µM

Compound: O=C(O)c1ccc(CN2CCC(CN[C@@H]3C[C@H]3c3ccccc3)CC2)cc1
- inhibition [23]: Active

Compound: Cc1cc(NN)n2nc(SCc3cccc4ccccc34)nc2n1
- IC50 [1]: > 50 µM

Compound: c1ccc([C@@H]2C[C@H]2NC2CCNCC2)cc1 (racemic)
- inhibition [3]: Dose-dependent effect
- inhibition [4]: Dose-dependent effect
- inhibition [6]: Dose-dependent effect
- inhibition [24]: Active
- inhibition [25]: Active
- inhibition [7]: inactive
- inhibition [26]: Active
- Activity [15]: Active
- Activity [16]: Active
- Activity [17]: Active
- Activity [18]: Active
- Activity [19]: Active
- Activity [20]: inactive
- inhibition [27]: Active

Compound: Cc1cc(N2CCCC(N)C2)n2nc(SCc3ccccc3)nc2n1 (stereo not drawn)
- IC50 [1]: > 50 µM
